Assay outcomes as filed in PubChem.
Hits are enriched below; roughly 2.6% of the tested compounds scored in any of these assays.
PG9 Ab binder = binders of HIV-1 gp120 antibody PG9, primary screen, biochemical, TR-FRET; HIV-1 gp120 / PG9 antibody interaction; TR-FRET gp120-PG9 antibody binding; inhibition, % at 6.7 µM; hit rate 0.43% among 360,000; AID 624416, 2012; in the data active means inhibition above about 8.5%
NR1D1 modulator = modulators of Rev-erb alpha DNA binding, primary screen, biochemical, FITC-DNA, fluorescence polarization, uHTS | Rev-erbα–FITC-DNA binding, 90 min | activity, % at 10 µM | hit rate 0.79% among 370,000 | AID 1259318, 2017;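 active means activity above about 14%, limit read from the data; passing the limit was not always enough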;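 further: 0% = DMSO wells with 35 nM protein and 100% = DMSO wells with 750 nM protein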
rCAG RNA binder = binders of r(CAG) RNA repeats, primary screen, biochemical, fluorescence; r(CAG) RNA repeat, TO-PRO-1 dye displacement fluorescence; inhibition, % at 3 µM; hit rate 1.3% among 370,000;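 active means inhibition above the plate cutoff, the mean of all test compounds on that plate plus 3 SD, cut at about 35% in these data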;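 further: 0% = DMSO alone and 100% = 100 µM mitoxantrone as full dye displacement; higher means more dye released from RNA so lower well fluorescence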
NR2E3 ag-1 = inhibitors of NR2E3-RetCOR corepressor binding, primary screen, NR2E3 agonist project, biochemical, TR-FRET, GST-NR2E3, biotin-RetCOR; hit rate 0.12% among 320,000; Photoreceptor-specific nuclear receptor (Homo sapiens), Q9Y5X4; inhibition of corepressor binding, % at 4.78 µM; AID 2300, 2010; 1536-well;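 active means percent inhibition above the cutoff of mean plus 3 SD of all tested compounds, set per screening campaign, cut at about 20% in these data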;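 further: 0% = DMSO wells and 100% = biotin wells as full block of FRET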
Target sequence (Q9Y5X4 whole entry, looked up): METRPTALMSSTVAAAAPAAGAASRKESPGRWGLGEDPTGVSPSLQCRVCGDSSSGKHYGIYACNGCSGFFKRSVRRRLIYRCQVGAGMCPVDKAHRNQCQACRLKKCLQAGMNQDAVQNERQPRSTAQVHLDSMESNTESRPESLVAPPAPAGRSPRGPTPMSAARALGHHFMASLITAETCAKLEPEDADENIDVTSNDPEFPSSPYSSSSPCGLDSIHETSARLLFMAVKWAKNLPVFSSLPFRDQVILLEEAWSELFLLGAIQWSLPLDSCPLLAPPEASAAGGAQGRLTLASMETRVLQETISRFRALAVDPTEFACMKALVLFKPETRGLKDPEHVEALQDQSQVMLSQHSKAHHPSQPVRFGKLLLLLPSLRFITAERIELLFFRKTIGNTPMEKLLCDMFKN
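Material – GST-tagged NR2E3 plus biotinylated RetCOR corepressor · Quantity – NR2E3 fusion 1.35 nM · Times – 5 h incubation at 4 °C · Medium – pH 7.5 Tris-based buffer · Technique – TR-FRET, Eu(K)-anti-GST donor, streptavidin-D2 acceptor, ex 340, em 617/671 nm · Benchmarks – high control biotin, low control 0.6% DMSO · Format – 1536-well plates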
NR2E3 ag-2 = NR2E3 agonists in two-hybrid cells, primary screen, cell-based, luminescence, CHO-S, Gal4-NCOR/VP16-NR2E3 | luciferase | inhibition of corepressor binding, % at 3.98 µM | hit rate 0.35% among 360,000 | AID 602229, 2012;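 active means inhibition above the mean of all tested compounds plus 3 SD, cut at about 70% in these data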;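 further: 0% = DMSO with NR2E3 transfected cells and 100% = cells lacking NR2E3 construct; higher means lower luciferase signal from less NR2E3 corepressor binding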
rCAG binder conf = small molecules binding CAG repeat RNA – biochemical, fluorescence, confirmation; shares compounds with rCAG RNA binder; r(CAG) RNA repeat, TO-PRO-1 dye displacement fluorescence; inhibition, % at 3 µM; hit rate 70% among 4,300; AID 652065, 2013;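 active means inhibition above a per-plate cutoff, the mean inhibition of sample wells plus 3 SD, cut at about 35% in these data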;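 further: loss of TO-PRO-1 fluorescence as compound displaces dye from 1x1 AA loop RNA; 0% = DMSO only wells and 100% = 100 µM mitoxantrone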
dCAG dye counter = displacement of TO-PRO-1 from CAG DNA duplex, counter-screen for rCAG RNA repeat binder project, biochemical, fluorescence, TO-PRO-1 dye, d(CAG) DNA oligo. shares compounds with rCAG RNA binder. d(CAG) DNA oligo TO-PRO-1 dye displacement. inhibition, % at 3 µM. hit rate 94% among 4,300;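 active means inhibition above its plate's cutoff, the mean test-well inhibition plus 3 SD, cut at about 4.8% in these data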;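 further: 0% = DNA dye mix with DMSO and 100% = 100 µM mitoxantrone; hits displace the dye from DNA and so lower well fluorescence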
Numbers without * were called inactive; x = not tested or not shown.

SMILES | PG9 Ab binder | NR1D1 modulator | rCAG RNA binder | NR2E3 ag-1 | NR2E3 ag-2 | rCAG binder conf | dCAG dye counter
Cc1noc(NS(=O)(=O)c2ccc(NC(=O)c3ccccc3NS(=O)(=O)c3ccc(F)c(F)c3)cc2)c1C | 0 | -2 | 76* | x | -17 | 69* | 30*
N#Cc1c(-c2ccc(Cl)cc2)cc(-c2ccccc2)nc1SCC(=O)O | 0 | -1 | 76* | 6 | 18 | 84* | 53*
NS(=O)(=O)c1ccc(Nc2nc(-c3cccc([N+](=O)[O-])c3)cs2)cc1 | 0 | -7 | 36* | -1 | 3 | 23 | 17*
CC1(C)CC(=O)C=C(C2CC2)C1=O | -2 | -3 | 4 | x | x | x | x
CN(C)S(=O)(=O)c1ccc(S(=O)(=O)Nc2ccc3c(c2)oc2ccccc23)cc1 | 0 | -1 | 49* | -3 | -21 | 57* | 19*
CCCC[C@@H](CC)COC(=O)c1ccccc1O | x | 2 | x | x | x | x | x
O=C(O)c1ccc(Cl)cc1Nc1nc2cc(Cl)ccc2o1 | 1 | -13 | 73* | 1 | -14 | 84* | 62*
Brc1ccc2cccnc2c1 | 3 | -8 | -2 | -1 | -14 | x | x
COc1cc(C(=O)COC(=O)c2ccc([N+](=O)[O-])o2)cc(OC)c1OC | -2 | -4 | 4 | x | 15 | x | x
CC(=O)OCC(=O)[C@@]1(O)CCC2C3CCC4=CC(=O)CC[C@]4(C)[C@@]3(F)[C@@H](O)C[C@@]21C (stereo not given in full) | x | -1 | x | x | x | x | x
COc1cc(/C=C(\C#N)C(=O)Nc2cccc(C(=O)O)c2)ccc1OCc1ccc(F)cc1 | -2 | 0 | 20 | -1 | -23 | x | x
CCCOc1ccc(-c2nc(CSCC(=O)NC3CC3)c(C)o2)cc1 | x | 3 | x | x | x | x | x
C=CCCC(=O)Nc1nc(C)c(-c2csc(Nc3ccc(Cl)cc3Cl)n2)s1 | -1 | 2 | 36* | -2 | -38 | 23 | 13*
CC(=O)Nc1ccc(/C=C/c2ccc3cccc([N+](=O)[O-])c3n2)cc1 | -2 | 7 | 20 | -2 | -86 | x | x
Cc1nc2ccc(S(=O)(=O)Nc3cc(-c4nc5cccnc5s4)ccc3C)cc2s1 | -1 | 10 | 34 | 0 | -58 | x | x
COc1ccc([N+](=O)[O-])c(OC)c1C(=O)NC(=O)Nc1nc(C)nc(C)n1 | 1 | -5 | -5 | 1 | 16 | x | x
COc1ccc(CN(C)C(=O)c2ccc(COc3ccccc3)cc2)c(OC)c1 | -1 | -3 | 3 | 1 | -14 | x | x
COc1ccc(/C=C2\S/C(=N/S(=O)(=O)c3cccs3)NC2=O)cc1 | -2 | -6 | 73* | 1 | 5 | 50* | 16*
COc1ccc(C(=O)O)cc1S(=O)(=O)Nc1cc(C(F)(F)F)ccc1N1CCCCC1 | -2 | 3 | 46* | x | -6 | 32 | 7.1*
CCc1c(-c2ccc(OC)cc2)ncn1CCc1ccccc1OC | -1 | 0 | 1 | x | x | x | x
COc1cccc(NC(=O)CSc2nc3c(oc4ccccc43)c(=O)[nH]2)c1 | 0 | 3 | 54* | 2 | -84 | 45* | 15*
Cc1ccc2nc(CN(C)C(=O)[C@@H](Cc3ccccc3)NC(=O)[C@H]3O[C@@H](n4cnc(C(N)=O)n4)[C@H](O)[C@@H]3O)[nH]c2c1 | 0 | 3 | 5 | x | x | x | x
CC(=O)Oc1ccc(/C=C(\NC(=O)c2cccc(Br)c2)C(=O)Nc2ccc(C(=O)O)cc2)cc1 | -2 | 0 | 50* | 5 | 4 | 27 | 6.4*
COc1ccc(-c2noc(-c3ccccc3F)n2)cc1 | 1 | 0 | -1 | 2 | -141 | x | x
N#Cc1[nH]nc2nc[nH]c(=O)c12 | 0 | -4 | 1 | x | x | x | x
SMILES | PG9 Ab binder | NR1D1 modulator | rCAG RNA binder | NR2E3 ag-1 | NR2E3 ag-2 | rCAG binder conf | dCAG dye counter
N#Cc1c(SCC(=O)Nc2nc3ccc(Br)cc3s2)sc2c(O)cc(=O)[nH]c12 | -1 | -3 | 67* | 4 | -13 | 82* | 51*
C#CCNC(=O)C[C@H]1C[C@@]2(C(=O)OC)C(=C[C@H](COCc3ccccc3)O[C@@H]2C)N(CCc2ccc(OC)c(OC)c2)C1=O | x | 4 | 4 | x | x | x | x
CC(Oc1ccc(Cl)cc1Cl)C(=O)NNC(=O)C(=O)N1CCCC1 (stereo not given) | -1 | 1 | 0 | 2 | -24 | x | x
COc1ccc2nc(Nc3nc4cc5c(cc4s3)OCO5)sc2c1 | 3 | 9 | 44* | 2 | -48 | 32 | 20*
Cc1ccc(C(=O)N/C(=C\c2ccc(Br)cc2)c2nc(=S)[nH][nH]2)cc1 | -2 | x | 41* | 2 | -14 | 53* | 23*
Cc1sc(NC(=O)C2CCCCC2C(=O)O)c(C(N)=O)c1-c1ccc(C(C)C)cc1 (stereo not given) | 2 | -6 | 37* | 1 | -58 | 54* | 16*
Nc1c(C(=O)Nc2ccc(Br)cc2)sc2nc(-c3ccco3)ccc12 | 3 | -6 | 51* | 5 | -65 | 37* | 20*
Cc1ccc(Sc2ccc(S(=O)(=O)Nc3ccc(C(=O)O)cc3)cc2)cc1C | 7 | -1 | 49* | x | 8 | 43* | 13*
O=C(O)COc1ccc(/C=C/c2ccc3cccc([N+](=O)[O-])c3n2)cc1 | -2 | 5 | 37* | -8 | 9 | 27 | 8.4*
O=C(O)c1cccc(-c2ccc(/C=N/NC(=O)C3COc4ccccc4O3)o2)c1 (stereo not given) | -2 | 5 | 18 | -2 | -33 | x | x
CCCN(CCC)Cc1cc(=O)oc2cc(C)c(Cl)cc12 | -2 | 1 | 6 | x | 12 | x | x
O=c1ccc(-c2ccc(S(=O)(=O)Nc3ccc(F)cc3)o2)n[nH]1 | 1 | 3 | 5 | 4 | -9 | x | x
Clc1ccc(SCc2csc(N3CCOCC3)n2)cc1 | -2 | 0 | -4 | -1 | -8 | x | x
O=C(O)c1cc(N=Cc2c(O)c3ccccc3oc2=O)ccc1O | 2 | 4 | 38* | x | -3 | 19 | 3
O=C(CCN1C(=O)/C(=C\c2ccccc2F)SC1=S)Nc1ccc(C(=O)O)c(O)c1 | -3 | -4 | 94* | -1 | -17 | 84* | 60*
CSc1nnc(N2C(=O)C(O)=C(C(=O)c3ccc(C)o3)C2c2ccc(C)cc2)s1 (stereo not given) | 2 | 7 | 39* | 14 | -31 | 32 | 5.6*
